Bioassay records: PubChem BioAssay, several laboratories
Shown are actives, neighbours in structure and some others; about 11% of the full set was active somewhere.
SF-1 act – activators of human SF-1, primary screen, cell-based, CHO-K1, Gal4-SF-1 LBD, luciferase luminescence | activation, % at 10 µM | CHO-K1 Gal4-SF-1 LBD luciferase reporter; % increase over DMSO SF-1-specific signal | 1.9% of 65,000 active | AID 522, 2006;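 active means activation above the mean activation of all tested compounds plus 3 SD, cut at about 50% in these data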
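Material: CHO-K1 cells with Gal4–hSF-1 LBD chimera plus Gal4-driven luciferase / Input: 4,000 CHO-K1 cells per well / Incubation: compound exposure 20 h at 37 °C / Signal: luminescence read 15 min after SteadyLite luciferase reagent, after room-temperature equilibration / Read-out: percent activation versus DMSO / Benchmarks: DMSO negative control and −SF1 background wells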
mHtt clearance – clearance of mutant huntingtin inclusions, primary screen, imaging, HeLa Exon1htt(103Q)mCFP, confocal imaging. AID 853, 2007. inhibition, % at 1.5 µM. aggregate imaging; zero = plate's median compound well. 0.42% of 47,000 active;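 active means inhibition of aggregate fluorescence above about 70%, also judged a hit by eye on the cell image, limit read from the data, passing the limit was not always enough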;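 further: cells exposed to compound for three days before fixation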
D1 allo mod – D1 CRE-luciferase signal change, two-sided – cell-based, HEK293 D1, dopamine EC30, D1 allosteric modulator project, primary screen | 5.9% of 58,000 active | AID 641, 2007 | B-score at 10 µM | dopamine EC30 potentiation; actives deviate in either direction | D(1A) dopamine receptor (Homo sapiens), P21728;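 active means luminescence count or its row- and column-corrected plate score outside the 99.7% band of the plate's sample wells, on either side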
M1 ag – M1 muscarinic receptor agonists, primary screen, CHO-M1 cells, Fluo-4 calcium, agonist mode | B-score at 10 µM | 3% of 64,000 active | Muscarinic acetylcholine receptor M1 | Fluo-4 calcium fluorescence; stronger effect = higher value | AID 626, 2007;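 active means fluorescence rise, raw or as B-score row- and column-corrected plate score, outside the 99.7% band of its plate's samples, either direction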
RORA act – activators of orphan receptor RORA, primary screen, cell-based, luminescence; Nuclear receptor ROR-alpha (Homo sapiens), P35398; CHO-K1 Gal4-RORA LBD luciferase reporter; percent increase over mock-subtracted basal signal; activation, % at 10 µM; 1.5% of 65,000 active;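 active means activation above the mean of all tested compounds plus 3 SD, cut at about 49% in these data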;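 further: 0% = DMSO-treated RORA cells and 100% = added signal equal to DMSO minus mock-transfected cells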
M1 antagonist – antagonists of rat M1 muscarinic receptor; Muscarinic acetylcholine receptor M1 (Rattus norvegicus), P08482; CHO-M1 cells, Fluo-4 calcium, ACh EC80 antagonist mode; stronger effect = lower value; B-score at 10 µM; 3.4% of 64,000 active;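 active means calcium fluorescence response, raw or row-and-column corrected B-score, differing from the plate sample mean either way at a set confidence level, mostly lower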
Target sequence (P08482 whole entry, looked up): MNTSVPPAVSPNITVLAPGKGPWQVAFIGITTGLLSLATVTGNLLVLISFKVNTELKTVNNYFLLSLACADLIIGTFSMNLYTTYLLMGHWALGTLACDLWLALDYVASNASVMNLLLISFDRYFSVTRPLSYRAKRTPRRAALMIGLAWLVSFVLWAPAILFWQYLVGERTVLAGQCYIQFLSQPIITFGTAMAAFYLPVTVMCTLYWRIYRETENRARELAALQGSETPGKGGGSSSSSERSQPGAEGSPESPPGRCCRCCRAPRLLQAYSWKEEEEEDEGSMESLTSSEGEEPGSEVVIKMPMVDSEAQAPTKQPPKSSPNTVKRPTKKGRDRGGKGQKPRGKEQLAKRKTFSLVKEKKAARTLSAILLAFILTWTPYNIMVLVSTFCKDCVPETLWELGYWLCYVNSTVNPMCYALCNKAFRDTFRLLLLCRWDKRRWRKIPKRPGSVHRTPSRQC
M1 antag conf – rat M1 muscarinic receptor antagonists, confirmation, CHO cells, Fluo-4 calcium, duplicate; shares compounds with M1 antagonist; ACh EC80 antagonism; stronger effect = lower value; calcium response (max-min fluorescence) at 10 µM; 43% of 1,700 active;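 active means calcium response below the same-plate mean of wells given acetylcholine alone at its 80%-effect dose, minus 3 SD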;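 further: raw fluorescence intensity difference in arbitrary instrument units and not normalized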
mGluR4 antag – human mGluR4 response to M1 antagonist hits, M1 allosteric modulator project, cell-based, antagonist mode, secondary assay 1; shares compounds with M1 antagonist; CHO-mGluR4 calcium flux, Fluo-4 fluorescence, glutamate EC80; stronger effect = lower value; fluorescence response (max-min) at 10 µM; 0.9% of 1,700 active;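 active means fluorescence response below the plate's average for near-maximal glutamate wells, less 3 SD of those wells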;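 further: raw unnormalized fluorescence span taken in the window right after glutamate addition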
An asterisk follows results filed as active.

For Cc1cc(C)cc(NC(=O)c2nccnc2C(=O)O)c1 the results were mHtt clearance 2.
For c1ccc(-c2ccc(-c3nc(-c4cccnc4)no3)cc2)cc1 the results were SF-1 act 1, M1 ag -0.89, RORA act -3 and M1 antagonist -0.97.
CCOc1cc(-c2cc(-c3ccccc3)nc(N)c2C#N)ccc1O was read as mHtt clearance -58.
`CCOC(=O)c1cnn(-c2ncnc3sc4c(c23)CCC4)c1N` gave SF-1 act -4, mHtt clearance 23, D1 allo mod -0.11, M1 ag -1.7, RORA act 5, M1 antagonist -2.7*, M1 antag conf 617 and mGluR4 antag 204.
`O=S(=O)(Nc1nc2ccccc2[nH]1)c1ccc(Cl)cc1` gave SF-1 act -6, mHtt clearance 37, D1 allo mod -0.078, M1 ag 0.16, RORA act 6, M1 antagonist -16*, M1 antag conf 70* and mGluR4 antag 246.
Screening O=S(=O)(c1ccc(NCC2CCCCC2)nc1)N1CCOCC1 returned SF-1 act 6, mHtt clearance -51, D1 allo mod 0.28, M1 ag 0.66, RORA act -5, M1 antagonist -4.3*, M1 antag conf 554* and mGluR4 antag 205.
COc1ccc(OC)c(C2C(C(=O)c3cccs3)=C(O)C(=O)N2CCN(C)C)c1 (configuration not stated) was read as SF-1 act -4, mHtt clearance -20, D1 allo mod -0.11, M1 ag 0.52, RORA act -17 and M1 antagonist 0.046.
Cc1cc(C)c2c(CN3CCN(C/C=C/c4ccccc4)CC3)cc(=O)oc2c1 was read as SF-1 act -8, mHtt clearance 53, D1 allo mod -0.38, M1 ag -0.86, RORA act 15, M1 antagonist -3.6*, M1 antag conf 259* and mGluR4 antag 223.
For CCC(=O)N1CCCc2cc(S(=O)(=O)N3CCCc4ccccc43)ccc21 the results were SF-1 act 4, mHtt clearance -8, D1 allo mod 0.12, M1 ag -0.55, RORA act -21 and M1 antagonist 0.67.
`O=C(NCc1ccccc1)N[C@@H](Cc1c[nH]c2ccccc12)C(=O)O` gave SF-1 act -4, D1 allo mod -0.64, M1 ag 1.1, RORA act -2 and M1 antagonist 0.18.
Screening Cc1ccccc1OCc1nnc2c3cnn(C)c3ncn12 returned SF-1 act 49, D1 allo mod 0.39, M1 ag -0.45, RORA act 44 and M1 antagonist 0.47.
Screening O=C(NC1CCN(Cc2ccccc2)CC1)C1CCN(c2nnc(-n3cccc3)s2)CC1 returned SF-1 act -3, D1 allo mod -0.94, M1 ag -0.65, RORA act 3, M1 antagonist -1.3*, M1 antag conf 278* and mGluR4 antag 241.
